≈ marks a conversion by molar mass, not a printed value.
Columns and labels:
[1] = test system: Mycobacterium tuberculosis; test: Antimycobacterial activity against Mycobacterium tuberculosis H37Rv ATCC 27294 at 12.5 ug/ml by microplate alamar blue assay relative to control; format: functional
[2] = test system: Trichophyton mentagrophytes; test: Antifungal activity against Trichophyton mentagrophytes 445 after 72 hr by microdilution broth method; format: functional; conditions: Trichophyton mentagrophytes, 445, 72 h
Method in brief: (§1)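 Broth microdilution in RPMI 1640 buffered to pH 7.0 with 0.165 M MOPS; compounds in DMSO, with compound-free controls. Strain subcultured and kept on Sabouraud dextrose agar at 4 °C. Conidia were suspended in sterile 0.85% saline, counted in a Bürker chamber to 1.0–5.0×10⁵ cfu ml⁻¹ stock, and diluted 1:20 in medium. Static incubation at 35 °C. MIC is 80% growth inhibition versus control.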

[3] = test system: Trichophyton mentagrophytes; test: Antifungal activity against Trichophyton mentagrophytes 445 after 120 hr by microdilution broth method; format: functional; conditions: Trichophyton mentagrophytes, 445, 120 h; method in brief: as §1
Chlorella vulgaris [4] = test: Inhibition of photosynthesis in Chlorella vulgaris chloroplast assessed as reduction of oxygen evolution rate after 4 hr by spectrophotometric analysis; format: functional
Chlorella vulgaris [5] = test: Inhibition of photosynthesis in Chlorella vulgaris assessed as reduction of chlorophyll production at 0.1 mM/l after 7 days by spectrophotometric analysis; format: functional; conditions: 168 h
Method in brief: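 Statically cultured Chlorella vulgaris suspensions were exposed to 0.1 mmol l⁻¹ compound, with 1% solvent in samples and control. After 7 days, chlorophyll was extracted into N,N-dimethylformamide and quantified spectrophotometrically.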

Spinacia oleracea = test: Inhibition of photosynthesis in Spinacia oleracea (spinach) chloroplast assessed as reduction of oxygen evolution rate after 4 hr by spectrophotometric analysis; format: functional
Method in brief: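 Oxygen evolution rate was measured in spinach chloroplasts at 30 mg l⁻¹, read spectrophotometrically with 2,6-dichlorophenol–indophenol as electron acceptor.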

Candida tropicalis [6] = test: Antifungal activity against Candida tropicalis 156 after 24 hr by microdilution broth method; format: functional; conditions: Candida tropicalis, 156, 24 h
Method in brief: (§2)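 Broth microdilution in RPMI 1640 buffered to pH 7.0 with 0.165 M MOPS; compounds dissolved in DMSO; drug-free controls included. Strains were kept on Sabouraud dextrose agar at 4 °C and passaged onto SDA before testing. Yeasts, conidia or sporangiospores were suspended in 0.85% saline to a stock of 1.0–5.0×10⁵ cfu ml⁻¹, then diluted 1:20 in medium. Plates were incubated statically at 35 °C.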

Candida albicans [7] = test: Antifungal activity against Candida albicans ATCC 44859 after 48 hr by microdilution broth method; format: functional; conditions: ATCC 44859, 48 h; method in brief: as §2
Candida albicans [8] = test: Antifungal activity against Candida albicans ATCC 44859 after 24 hr by microdilution broth method; format: functional; conditions: ATCC 44859, 24 h; method in brief: as §2
Lichtheimia corymbifera [9] = test: Antifungal activity against Lichtheimia corymbifera 272 after 48 hr by microdilution broth method; format: functional; conditions: Lichtheimia corymbifera, 272, 48 h; method in brief: as §2
Lichtheimia corymbifera [10] = test: Antifungal activity against Lichtheimia corymbifera 272 after 24 hr by microdilution broth method; format: functional; conditions: Lichtheimia corymbifera, 272, 24 h; method in brief: as §2
Aspergillus fumigatus [11] = test: Antifungal activity against Aspergillus fumigatus 231 after 24 hr by microdilution broth method; format: functional; conditions: Aspergillus fumigatus, 231, 24 h; method in brief: as §2
Aspergillus fumigatus [12] = test: Antifungal activity against Aspergillus fumigatus 231 after 48 hr by microdilution broth method; format: functional; conditions: Aspergillus fumigatus, 231, 48 h; method in brief: as §2
Trichosporon beigelii [13] = test: Antifungal activity against Trichosporon beigelii 1188 after 48 hr by microdilution broth method; format: functional; conditions: Trichosporon beigelii, 1188, 48 h; method in brief: as §2
Nakaseomyces glabratus [14] = test: Antifungal activity against Candida glabrata 20/I after 48 hr by microdilution broth method; format: functional; method in brief: as §2
Trichosporon beigelii [15] = test: Antifungal activity against Trichosporon beigelii 1188 after 24 hr by microdilution broth method; format: functional; conditions: Trichosporon beigelii, 1188, 24 h; method in brief: as §2
Nakaseomyces glabratus [16] = test: Antifungal activity against Candida glabrata 20/I after 24 hr by microdilution broth method; format: functional; method in brief: as §2
Pichia kudriavzevii [17] = test: Antifungal activity against Pichia kudriavzevii E 28 after 24 hr by microdilution broth method; format: functional; conditions: E 28, 24 h; method in brief: as §2
Pichia kudriavzevii [18] = test: Antifungal activity against Pichia kudriavzevii E 28 after 48 hr by microdilution broth method; format: functional; conditions: E 28, 48 h; method in brief: as §2
Candida tropicalis [19] = test: Antifungal activity against Candida tropicalis 156 after 48 hr by microdilution broth method; format: functional; conditions: Candida tropicalis, 156, 48 h; method in brief: as §2

SMILES | inhibition at 12.5 µg/mL [1] [%] | MIC80 [2] [µM] | MIC80 [3] [µM] | IC50 (Chlorella vulgaris [4]) [µM] | inhibition at 100 µM (Chlorella vulgaris [5]) [%] | IC50 (Spinacia oleracea) [µM] | further results
O=C(/C=C/c1ccc(O)cc1)c1cnccn1 | 42 | 62.5 (≈ 14.1 µg/mL) | 125 (≈ 28.3 µg/mL) |  |  |  | 
CC(C)Cc1cnc(C(=O)/C=C/c2ccc(O)cc2)cn1 | 63 | > 500 | > 500 | 232 | 35 | 235 | 
CCCCc1cnc(C(=O)/C=C/c2ccc(O)cc2)cn1 | 51 | 31.2 (≈ 8.82 µg/mL) | 62.5 (≈ 17.6 µg/mL) | 265 | 10 | 306 | 
CCCc1cnc(C(=O)/C=C/c2ccc(O)cc2)cn1 | 35 | 31.2 (≈ 8.38 µg/mL) | 62.5 (≈ 16.8 µg/mL) | 514 | 12 | 399 | 
CN(C)c1ccc(/C=C/C(=O)c2cnccn2)cc1 | 26 | > 62.5 | > 62.5 |  |  |  | 
CC(C)Cc1cnc(C(=O)/C=C/c2ccc(N(C)C)cc2)cn1 | 10 | 250 (≈ 77.4 µg/mL) | > 250 |  |  |  | 
CCCCc1cnc(C(=O)/C=C/c2ccc(N(C)C)cc2)cn1 | 0 | > 250 | > 250 |  |  |  | 
CCCc1cnc(C(=O)/C=C/c2ccc(N(C)C)cc2)cn1 | 8 | > 250 | > 250 |  |  |  | 
CCCCCCCCSc1cc(C(N)=S)ccn1 |  |  |  | 48 | 100 | 72 | 
CC(C)(C)c1ncc(C(=O)Nc2cc(O)cc(Cl)c2)nc1Cl |  |  |  | 99 |  | 105 | 
CC(C)(C)c1cnc(C(=O)Nc2cccc(O)c2)cn1 |  |  |  | 329 |  | 478 | 
COc1cc(/C=C/C(=O)c2cnccn2)ccc1O | 35 | 125 (≈ 32 µg/mL) |  |  |  |  | 
COc1cc(/C=C/C(=O)c2cnc(CC(C)C)cn2)ccc1O | 53 | 250 (≈ 78.1 µg/mL) |  |  |  |  | 
CCCCc1cnc(C(=O)/C=C/c2ccc(O)c(OC)c2)cn1 | 45 | > 100 |  |  |  |  | 
CCCc1cnc(C(=O)/C=C/c2ccc(O)c(OC)c2)cn1 | 20 | > 125 |  |  |  |  | 
O=C(/C=C/c1ccccc1O)c1cnccn1 | 55 | 15.6 (≈ 3.53 µg/mL) | 31.2 (≈ 7.07 µg/mL) |  |  |  | MIC80 (Candida tropicalis [6]): 125 µM (≈ 28.3 µg/mL); MIC80 (Candida albicans [7]): 62.5 µM (≈ 14.1 µg/mL); MIC80 (Candida albicans [8]): 62.5 µM (≈ 14.1 µg/mL); MIC80 (Lichtheimia corymbifera [9]): 250 µM (≈ 56.6 µg/mL); MIC80 (Lichtheimia corymbifera [10]): 125 µM (≈ 28.3 µg/mL); MIC80 (Aspergillus fumigatus [11]): 125 µM (≈ 28.3 µg/mL); MIC80 (Aspergillus fumigatus [12]): 250 µM (≈ 56.6 µg/mL); MIC80 (Trichosporon beigelii [13]): 250 µM (≈ 56.6 µg/mL); MIC80 (Nakaseomyces glabratus [14]): 250 µM (≈ 56.6 µg/mL); MIC80 (Trichosporon beigelii [15]): 125 µM (≈ 28.3 µg/mL); MIC80 (Nakaseomyces glabratus [16]): 125 µM (≈ 28.3 µg/mL); MIC80 (Pichia kudriavzevii [17]): 125 µM (≈ 28.3 µg/mL); MIC80 (Pichia kudriavzevii [18]): 250 µM (≈ 56.6 µg/mL); MIC80 (Candida tropicalis [19]): 250 µM (≈ 56.6 µg/mL)
CC(C)Cc1cnc(C(=O)/C=C/c2ccccc2O)cn1 | 20 | 31.2 (≈ 8.82 µg/mL) |  | 63 | 92 | 144 | 
CCCCc1cnc(C(=O)/C=C/c2ccccc2O)cn1 | 33 | 3.91 (≈ 1.1 µg/mL) | 15.6 (≈ 4.41 µg/mL) | 147 | 89 | 184 | 
CCCc1cnc(C(=O)/C=C/c2ccccc2O)cn1 | 50 | 7.81 (≈ 2.1 µg/mL) | 7.81 (≈ 2.1 µg/mL) | 100 | 68 | 187 | 
CC(=O)N1CCN(c2ccc(OCC3COC(Cn4ccnc4)(c4ccc(Cl)cc4Cl)O3)cc2)CC1 (centres undefined) [KETOCONAZOLE] |  | 0.24 (≈ 0.128 µg/mL) | 1.95 (≈ 1.04 µg/mL) |  |  |  | MIC80 (Candida tropicalis [6]): 3.91 µM (≈ 2.08 µg/mL); MIC80 (Candida albicans [7]): ≤ 0.06 µM; MIC80 (Candida albicans [8]): ≤ 0.06 µM; MIC80 (Lichtheimia corymbifera [9]): 15.6 µM (≈ 8.31 µg/mL); MIC80 (Lichtheimia corymbifera [10]): 15.6 µM (≈ 8.31 µg/mL); MIC80 (Aspergillus fumigatus [11]): 7.81 µM (≈ 4.15 µg/mL); MIC80 (Aspergillus fumigatus [12]): 7.81 µM (≈ 4.15 µg/mL); MIC80 (Trichosporon beigelii [13]): ≤ 0.06 µM; MIC80 (Nakaseomyces glabratus [14]): 1.95 µM (≈ 1.04 µg/mL); MIC80 (Trichosporon beigelii [15]): ≤ 0.06 µM; MIC80 (Nakaseomyces glabratus [16]): 0.49 µM (≈ 0.26 µg/mL); MIC80 (Pichia kudriavzevii [17]): 1.95 µM (≈ 1.04 µg/mL); MIC80 (Pichia kudriavzevii [18]): 1.95 µM (≈ 1.04 µg/mL); MIC80 (Candida tropicalis [19]): 7.81 µM (≈ 4.15 µg/mL)
NC(=O)c1cnccn1 [PYRAZINAMIDE] | 100 |  |  |  |  |  | 
